In publication PMC6540510 (Pulmonary Circulation, 2019):
Like-named read-outs stand apart in the source and are kept apart here.

How the values were obtained:
[1] = cited from earlier work
[2] = co-administered with lopinavir and ritonavir, healthy individuals; cited from earlier work
Safety and tolerability = format: in vivo, human
How it was run: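 HIV-infected adults (n = 41 treated) on stable background ART received a single fasted oral 0.5 mg dose. Treatment-emergent adverse events, vital signs, ECG and laboratory parameters were recorded. Supine and/or sitting blood pressure was measured regularly, generally at the blood-sampling times (0.5–48 h post-dose).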

[3] = cited from earlier work; remark: listed apart in the source
[4] = co-administration of ketoconazole, single 0.5 mg riociguat, 16 healthy volunteers; cited from earlier work
[5] = format: in vivo, human; details: single 0.5 mg dose
How it was run: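 Single oral 0.5 mg dose was given fasted on top of stable background ART, with plasma sampled to 48 h and assayed by HPLC-MS/MS. AUC(0–∞) was derived non-compartmentally. ANOVA on log-transformed AUC gave LS-mean ratios versus historical healthy-volunteer data (n = 80; fed and fasted states), re-transformed, with 90% CIs.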

[6] = format: in vivo; details: human, plasma, 0.5 mg; for Tmax: adults with HIV
How it was run: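 Adults with HIV on stable fixed-dose background ART for ≥6 weeks received a single oral 0.5 mg dose in the morning after a ≥10 h fast, then a further 4-h fast. Plasma was sampled at baseline and 0.5–48 h. Analysis was by HPLC-MS/MS with internal standards (LLOQ 2 µg/L). Cmax was derived non-compartmentally and summarised as geometric mean with %CV.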

[7] = sildenafil 100 mg single dose with ritonavir 500 mg twice daily; cited from earlier work
[8] = tadalafil 20 mg with ritonavir 200 mg twice daily; cited from earlier work
[9] = single 0.5 mg dose, adults with HIV
[10] = single 0.5 mg dose, adults with HIV, all background regimens, total n = 41
[11] = single 0.5 mg dose, adults with HIV, background abacavir/dolutegravir/lamivudine (TRIUMEQ), n = 8
[12] = single 0.5 mg dose, adults with HIV, background efavirenz/emtricitabine/tenofovir disoproxil (ATRIPLA), n = 8
[13] = single 0.5 mg dose, adults with HIV, background elvitegravir/cobicistat/emtricitabine/tenofovir disoproxil (STRIBILD), n = 8
[14] = single 0.5 mg dose, adults with HIV, background emtricitabine/rilpivirine/tenofovir disoproxil (COMPLERA), n = 8
[15] = single 0.5 mg dose, adults with HIV, background ritonavir-boosted triple regimen, n = 9

COC(=O)Nc1c(N)nc(-c2nn(Cc3ccccc3F)c3ncccc23)nc1N [M1]
biologic activity relative to riociguat [1]: one-tenth to one-third

COc1ccccc1Oc1c(NS(=O)(=O)c2ccc(C(C)(C)C)cc2)nc(-c2ncccn2)nc1OCCO [bosentan]
plasma concentrations on co-administration [2]: increased plasma concentrations

COC(=O)N(C)c1c(N)nc(-c2nn(Cc3ccccc3F)c3ncccc23)nc1N [riociguat]
AEs considered related to riociguat (Safety and tolerability; headache and stomach cramps, all resolved by study end): Four AEs were considered related to riociguat in three participants
AEs related to decreased blood pressure or hypotension (Safety and tolerability; [9]): No AEs related to decreased blood pressure or hypotension were reported
changes in vital signs, electrocardiogram, or laboratory parameters (Safety and tolerability; [9]): No clinically significant changes
intensity of AEs (Safety and tolerability; [9]): mild or moderate
tolerability (Safety and tolerability; single 0.5 mg dose, adults with HIV on stable background ART): well tolerated
serious AEs, AEs leading to discontinuation, or deaths (Safety and tolerability; single 0.5 mg dose, adults with HIV, n = 41): no serious AEs, AEs leading to discontinuation, or deaths
participants with headache (Safety and tolerability; single 0.5 mg dose, adults with HIV, n = 41 (four participants)): 10%
participants with a treatment-emergent AE (Safety and tolerability; single 0.5 mg dose, adults with HIV, n = 41 (ten participants)): 24%
participants with fatigue (Safety and tolerability; single 0.5 mg dose, adults with HIV, n = 41 (two participants)): 5%
Any AE (Safety and tolerability; [10]): 10 (24) n (%)
Diarrhea (Safety and tolerability; [10]): 1 (2) n (%)
Dizziness (Safety and tolerability; [10]): 1 (2) n (%)
Fatigue (Safety and tolerability; [10]): 2 (5) n (%)
Headache (Safety and tolerability; [10]): 4 (10) n (%)
Lip swelling (Safety and tolerability; [10]): 1 (2) n (%)
Oral paresthesia (Safety and tolerability; [10]): 1 (2) n (%)
Oropharyngeal pain (Safety and tolerability; [10]): 1 (2) n (%)
Pain (Safety and tolerability; [10]): 1 (2) n (%)
Pyrexia (Safety and tolerability; [10]): 1 (2) n (%)
Upper abdominal pain (Safety and tolerability; [10]): 1 (2) n (%)
Urethritis (Safety and tolerability; [10]): 1 (2) n (%)
Any AE (Safety and tolerability; [11]): 2 (25) n (%)
Diarrhea (Safety and tolerability; [11]): 0 n (%)
Dizziness (Safety and tolerability; [11]): 0 n (%)
Fatigue (Safety and tolerability; [11]): 1 (13) n (%)
Headache (Safety and tolerability; [11]): 1 (13) n (%)
Lip swelling (Safety and tolerability; [11]): 0 n (%)
Oral paresthesia (Safety and tolerability; [11]): 0 n (%)
Oropharyngeal pain (Safety and tolerability; [11]): 0 n (%)
Pain (Safety and tolerability; [11]): 0 n (%)
Pyrexia (Safety and tolerability; [11]): 1 (13) n (%)
Upper abdominal pain (Safety and tolerability; [11]): 0 n (%)
Urethritis (Safety and tolerability; [11]): 0 n (%)
Any AE (Safety and tolerability; [12]): 1 (13) n (%)
Diarrhea (Safety and tolerability; [12]): 0 n (%)
Dizziness (Safety and tolerability; [12]): 0 n (%)
Fatigue (Safety and tolerability; [12]): 0 n (%)
Headache (Safety and tolerability; [12]): 0 n (%)
Lip swelling (Safety and tolerability; [12]): 0 n (%)
Oral paresthesia (Safety and tolerability; [12]): 1 (13) n (%)
Oropharyngeal pain (Safety and tolerability; [12]): 0 n (%)
Pain (Safety and tolerability; [12]): 0 n (%)
Pyrexia (Safety and tolerability; [12]): 0 n (%)
Upper abdominal pain (Safety and tolerability; [12]): 0 n (%)
Urethritis (Safety and tolerability; [12]): 0 n (%)
Any AE (Safety and tolerability; [13]): 2 (25) n (%)
Diarrhea (Safety and tolerability; [13]): 0 n (%)
Dizziness (Safety and tolerability; [13]): 1 (13) n (%)
Fatigue (Safety and tolerability; [13]): 1 (13) n (%)
Headache (Safety and tolerability; [13]): 0 n (%)
Lip swelling (Safety and tolerability; [13]): 1 (13) n (%)
Oral paresthesia (Safety and tolerability; [13]): 0 n (%)
Oropharyngeal pain (Safety and tolerability; [13]): 0 n (%)
Pain (Safety and tolerability; [13]): 0 n (%)
Pyrexia (Safety and tolerability; [13]): 0 n (%)
Upper abdominal pain (Safety and tolerability; [13]): 0 n (%)
Urethritis (Safety and tolerability; [13]): 0 n (%)
Any AE (Safety and tolerability; [14]): 3 (38) n (%)
Diarrhea (Safety and tolerability; [14]): 0 n (%)
Dizziness (Safety and tolerability; [14]): 0 n (%)
Fatigue (Safety and tolerability; [14]): 0 n (%)
Headache (Safety and tolerability; [14]): 1 (13) n (%)
Lip swelling (Safety and tolerability; [14]): 0 n (%)
Oral paresthesia (Safety and tolerability; [14]): 0 n (%)
Oropharyngeal pain (Safety and tolerability; [14]): 1 (13) n (%)
Pain (Safety and tolerability; [14]): 1 (13) n (%)
Pyrexia (Safety and tolerability; [14]): 0 n (%)
Upper abdominal pain (Safety and tolerability; [14]): 0 n (%)
Urethritis (Safety and tolerability; [14]): 1 (13) n (%)
Any AE (Safety and tolerability; [15]): 2 (22) n (%)
Diarrhea (Safety and tolerability; [15]): 1 (11) n (%)
Dizziness (Safety and tolerability; [15]): 0 n (%)
Fatigue (Safety and tolerability; [15]): 0 n (%)
Headache (Safety and tolerability; [15]): 2 (22) n (%)
Lip swelling (Safety and tolerability; [15]): 0 n (%)
Oral paresthesia (Safety and tolerability; [15]): 0 n (%)
Oropharyngeal pain (Safety and tolerability; [15]): 0 n (%)
Pain (Safety and tolerability; [15]): 0 n (%)
Pyrexia (Safety and tolerability; [15]): 0 n (%)
Upper abdominal pain (Safety and tolerability; [15]): 1 (11) n (%)
Urethritis (Safety and tolerability; [15]): 0 n (%)
bioavailability [3]: > 90%
fraction of the dose eliminated by oxidative biotransformation [3]: 27–71%
mean half-life ([3]; healthy individuals): approximately 7 h
mean half-life ([3]; patients with PAH): approximately 12 h
increase in mean AUC0-∞ compared with controls [4]: 2.5 fold
riociguat exposure (AUC) compared with historical healthy volunteers ([5]; administered with abacavir/dolutegravir/lamivudine): increased by approximately threefold
riociguat exposure (AUC) compared with historical healthy volunteers ([5]; administered with ritonavir-boosted triple regimen): slightly increased
riociguat exposure (AUC) compared with historical healthy volunteers ([5]; co-administered with efavirenz/emtricitabine/tenofovir disoproxil): similar
riociguat exposure (AUC) compared with historical healthy volunteers ([5]; co-administered with efavirenz/emtricitabine/tenofovir disoproxil, listed as Riociguat): no apparent change
Cmax ([6]; oral): 14.2 to 20.4 ng/mL
Tmax ([6]; oral, median tmax, range across the five background antiretroviral groups, single 0.5 mg dose): 1 to 1.27 h
Tmax ([6]; po, tmax, single 0.5 mg oral dose, background abacavir/dolutegravir/lamivudine (TRIUMEQ), median (range), n = 8): 1.27 h
Tmax ([6]; po, tmax, single 0.5 mg oral dose, background efavirenz/emtricitabine/tenofovir disoproxil (ATRIPLA), median (range), n = 8): 1 h
Tmax ([6]; po, tmax, single 0.5 mg oral dose, background elvitegravir/cobicistat/emtricitabine/tenofovir disoproxil (STRIBILD), median (range), n = 8): 1.03 h
Tmax ([6]; po, tmax, single 0.5 mg oral dose, background emtricitabine/rilpivirine/tenofovir disoproxil (COMPLERA), median (range), n = 8): 1.03 h
Tmax ([6]; po, tmax, single 0.5 mg oral dose, background ritonavir-boosted triple regimen, median (range), n = 8): 1.03 h

CCCc1nn(C)c2c(=O)[nH]c(-c3cc(S(=O)(=O)N4CCN(C)CC4)ccc3OCC)nc12 [sildenafil]
increase in plasma AUC [7]: 11 fold

CN1CC(=O)N2[C@H](c3ccc4c(c3)OCO4)c3[nH]c4ccccc4c3C[C@@H]2C1=O [tadalafil]
change in Cmax [8]: no change
increase in single-dose exposure [8]: 124%
